Compounds with a hit are over-represented: about 3.1% of the library has one in this group of screens.
Myeloid diff MLP – promotes myeloid progenitor differentiation. ER-HoxA9 myeloid progenitors, lysozyme-GFP differentiation, flow cytometry. 360,000 tested, 1% active. AID 624256. calls only at 10 µM;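 active = normalized GFP-positive differentiation at or above the plate's own cutoff, the solvent-only control mean plus 3 SD; inconclusive = no clear call, values can overlap the other calls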;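 note: cells exposed to compound for four days before flow analysis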
HCV core dimer – blocks dimerization of HCV core protein. TR-FRET GST/Flag-core106 dimerization, 1536-well. inhibition, % at 5 µM. 300,000 tested, 0.33% active;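 active = inhibition above the mean of all tested compounds plus 3 SD, set per screening campaign, cut at about 45% in these data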
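Assay system: tagged HCV core106 pair (GST and Flag); medium: KF-containing HEPES buffer, pH 7.45, DTT, CHAPS, BSA; also added: Eu donor and XL665 acceptor anti-tag antibodies; dosing: 5 µM single dose; timing: compound-protein-antibody incubation 4 h at 22.5 °C; signal: TR-FRET 671 and 617 nm emission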
PP5 inh – PP5 (human) phosphatase inhibition. P53041. purified PP5c, OMFP substrate fluorescence. inhibition, % at 6.7 µM. 320,000 tested, 0.18% active;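 active = inhibition above the campaign's mean inhibition across all tested compounds plus 3 SD, cut at about 9.5% in these data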;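 note: 0% = DMSO only and 100% = 100 µM cantharidin control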
PP1 inh – PP1-alpha (human) inhibition in PP5 counter-screen. P62136. purified PP1alpha, OMFP fluorescence. inhibition, % at 6.7 µM. 320,000 tested, 0.9% active;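 active = inhibition above the mean inhibition of all tested compounds plus 3 SD, computed separately for each screening campaign, cut at about 15% in these data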
Target sequence (P62136 whole entry, looked up): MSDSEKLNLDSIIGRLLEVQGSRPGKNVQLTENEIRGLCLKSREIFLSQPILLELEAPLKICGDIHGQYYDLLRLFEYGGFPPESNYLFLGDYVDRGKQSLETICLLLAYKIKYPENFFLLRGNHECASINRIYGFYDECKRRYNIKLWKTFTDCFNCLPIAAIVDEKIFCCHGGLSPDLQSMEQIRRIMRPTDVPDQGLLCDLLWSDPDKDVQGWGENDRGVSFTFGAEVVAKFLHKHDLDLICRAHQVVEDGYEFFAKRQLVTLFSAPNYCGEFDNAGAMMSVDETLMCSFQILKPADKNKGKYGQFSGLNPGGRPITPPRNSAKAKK
NadD block – inhibitors of Staphylococcus aureus NadD | purified NadD enzyme, colorimetric absorbance read-out | inhibition, % at 20 µM | 360,000 tested, 0.78% active | AID 602399; in the data active = inhibition above about 26%
Fh CTSL1 inh – blocks F. hepatica cathepsin L1 in PFM18AAP counter-screen; recombinant F. hepatica cathepsin L1, Z-Leu-Arg-MCA fluorescence; inhibition, % at 5.96 µM; 300,000 tested, 0.49% active; AID 1906;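 active = inhibition above the mean of all tested compounds plus 3 SD, set per screening campaign, cut at about 17% in these data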;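 note: 0% = plate median of test compound wells and 100% = 1 µM Z-Phe-Ala-diazomethylketone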
Myeloid diff – myeloid differentiation induction; shares compounds with Myeloid diff MLP; ER-HoxA9 myeloid progenitors, GFP/Mac1 double-positive flow; calls only; 2,300 tested, 2% active;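 active = share of green or green-and-red cells above 9 and 9% in run 1 or 4 and 3% in run 2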
GFP autofluor – counter-screen for myeloid differentiation promoters: compound fluorescence; shares compounds with Myeloid diff MLP; fluorescence response, % (test concentration not listed); 2,300 tested, 7.4% active; ER-HoxA9 myeloid progenitors, no estrogen, GFP autofluorescence flow cytometry; vehicle wells 0%, positive control 100%;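 active = over 5% cells positive for green fluorescent reporter, or over 2% positive for both it and APC stain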;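 note: range taken on the double positive population between DMSO and positive control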
Starred values were filed as active, the others as inactive; i = inactive; u = inconclusive; x = no result shown; + = active, no number.

SMILES | Myeloid diff MLP | HCV core dimer | PP5 inh | PP1 inh | NadD block | Fh CTSL1 inh | Myeloid diff | GFP autofluor
CC[C@@]1(C(=O)OC)N[C@H](CN(C)C(=O)COc2ccccc2)[C@@H]2C(=O)N(C)C(=O)[C@@H]21 | i | x | x | x | -2 | x | x | x
Cc1ccccc1CNC(=O)C(=O)NCCC1CCCCN1S(=O)(=O)c1cccs1 (stereo not drawn) | i | 8 | 0 | 1 | -5 | 1 | x | x
O=C1CCCCC(=O)[C@H](O)C[C@H](c2ccccc2)O1 | i | x | x | x | 3 | x | x | x
CCCCOc1ccc(OC(=O)Nc2cc(Cl)ccc2OC)cc1 | i | -2 | -2 | 1 | -4 | -3 | + | 0
O=C(CCc1nnc(Cc2c[nH]c3ccccc23)o1)NCC1CC12CCCCC2 (stereo not drawn) | i | 1 | -1 | -7 | 0 | 0 | i | 1
O=C1c2ccccc2C(=O)C12OC(c1ccccc1)C1(C(=O)c3ccccc3C1=O)C2c1ccc([N+](=O)[O-])cc1 (stereo not drawn) | i | 42 | 2 | 5 | -5 | 1 | x | x
COc1cc(C(O)c2nc(/C=C/c3ccc(C(F)(F)F)cc3)cs2)ccc1F (stereo not drawn) | i | x | x | x | -5 | x | x | x
CC(=O)Oc1cc(C)cc2oc(=O)cc(-c3ccccc3)c12 | i | -4 | 0 | 3 | -2 | 2 | i | 0
O=C(O)c1ccc(Nc2ncnc3scc(-c4ccccc4)c23)cc1 | + | 8 | 2 | -3 | 4 | 2 | i | 0
O=C(CC1C(=O)NCCN1C(=O)Nc1ccccc1)Nc1cccc(C(F)(F)F)c1 (stereo not drawn) | + | -9 | 5 | 0 | -1 | -1 | i | 1
CC(=O)N1N=C(c2ccco2)CC1c1cccs1 (stereo not drawn) | i | 5 | 4 | 0 | 4 | 1 | x | x
Cn1ccc2c(-c3ccc4c(c3)OCCO4)cc3c(c21)C1CCC3O1 (stereo not drawn) | i | x | x | x | -6 | x | x | x
COC(=O)CN=C1OC(=O)N2C(=O)C3=C4[C@@H](C[C@H]5C(=O)N(c6ccccc6)C(=O)[C@H]5[C@H]4[C@@]12Cc1ccccc1)[C@H]1C(=O)N(c2ccccc2)C(=O)[C@H]1[C@H]3C | i | 30 | 3 | 2 | 4 | -2 | x | x
C=CCc1ccc(OCC(O)CO)c(OC)c1 (stereo not drawn) | i | 2 | 0 | -3 | -17 | 1 | x | x
COc1ccc(NC(=O)CS(=O)c2ccc(Br)cc2)cc1 (stereo not drawn) | i | 3 | -2 | -2 | -2 | 1 | x | x
N#C/C(=N/Nc1ccc(OC(F)(F)F)cc1)C(N)=S | i | -15 | 7 | 5 | 0 | 2 | x | x
c1coc(CNC2C3CC4CC(C3)CC2C4)c1 (stereo not drawn) | i | 3 | 3 | -3 | -2 | 11 | i | 0
C=CCOc1ccc(/C=C/C(=O)OCc2csc(CC(=O)Nc3ccccc3C)n2)cc1 | i | x | 3 | 6 | 10 | x | x | x
COc1cc(OC)c2c(-c3cccc(-c4ccc(O)cc4)c3)cc(=O)oc2c1 | + | x | x | x | 4 | x | i | 5
CCCC/C(C)=N/NC(=O)Nc1ccccc1 | i | -3 | -2 | -2 | -4 | 3 | x | x
COc1cc(/C=C2\SC(=O)N(CCNC(=O)c3c(C)noc3C)C2=O)cc(OC)c1OC | i | x | x | x | 1 | x | x | x
CC(C)C(C(=O)O)N1C(=O)/C(=C/c2cccn2C)SC1=S (stereo not drawn) | i | -1 | 1 | -6 | -5 | 7 | x | x
CCNC(=O)C1(C)CCN(C(=O)c2ccc3snnc3c2)C1 (stereo not drawn) | i | x | x | x | 8 | x | x | x
Cc1ccc(C)c(NC(=O)CS(=O)(=O)c2cn(C)c3ccccc23)c1 | i | 0 | 3 | -1 | 0 | -5 | i | 0
Cc1cc(Br)cc(Cl)c1OC(=O)c1ccncc1 | i | 1 | 4 | 6 | -2 | -2 | x | x
SMILES | Myeloid diff MLP | HCV core dimer | PP5 inh | PP1 inh | NadD block | Fh CTSL1 inh | Myeloid diff | GFP autofluor
CC(C)(C)C(=O)/C=C1\SCC(=O)N1CC(=O)N1CCN(c2ccccc2)CC1 | i | x | x | x | 5 | x | i | 1
COCC(=O)Nc1c(C(=O)Nc2cccc(OC)c2)oc2ccccc12 | i | -2 | -1 | -1 | -14 | 1 | i | 0
COc1ccc(C(=O)Nc2oc(-c3ccccc3)c(-c3ccccc3)c2C#N)cc1OC | i | 18 | 4 | -2 | 1 | 0 | x | x
CCCCC1=CC2=C(c3ccco3)C(=O)C(C)(OC(=O)c3ccc(OC)cc3)C(=O)C2=CN1Cc1ccccc1 (stereo not drawn) | i | 15 | 0 | 13 | 9 | 8 | x | x
CCc1ccc(-c2nc(SCC(=O)N3CCOCC3)n[nH]2)cc1 | + | -5 | -2 | -2 | 3 | -2 | i | 14*
CC1Cc2ccccc2N1C(=O)Cn1nnc(-c2ccccc2NC(=O)C2CCC2)n1 (stereo not drawn) | i | 1 | -1 | -1 | -2 | 1 | i | 1
CCN1CCN(c2ccc(S(=O)(=O)N3CCCCC3)cc2NC(=O)/C=C/c2ccc(Cl)cc2)CC1 | + | x | x | x | 7 | x | i | 16*
Cc1cc(NC(=O)c2noc3c2CCCC3)n(-c2ccccc2)n1 | + | -4 | 3 | -12 | -3 | 3 | i | 0
Cc1ccc(/C=C2\SC(=S)N(CCCC(=O)Nc3ccc(O)cc3)C2=O)cc1 | i | 4 | 1 | 3 | 0 | 2 | x | x
C[C@H](CO)N1C[C@H](C)[C@@H](CN(C)C(=O)Oc2ccccc2)OCc2cn(nn2)CCCC1=O | i | x | x | x | 2 | x | i | 0
CCOC(=O)Cn1nnc(-c2cccc(OC)c2)n1 | i | -4 | 1 | 6 | -2 | -4 | i | 0
O=C1SC(SCc2ccccc2)=N/C1=C\c1ccco1 | i | 4 | 5 | -1 | 15 | 1 | x | x
COC(=O)c1cc(NS(=O)(=O)c2ccc3c(c2)CCC(=O)N3)cc(C(=O)OC)c1 | + | -4 | 4 | -1 | -2 | 0 | i | 0
Cc1cc(F)ccc1S(=O)(=O)Nc1ccc(C(=O)N2CCCCCC2)cc1 | i | x | 0 | 2 | 8 | x | x | x
CCN(C(=O)C(C)Sc1ccc(S(=O)(=O)N2CCOCC2)cn1)c1ccccc1 (stereo not drawn) | i | x | 0 | 0 | 4 | x | x | x
C#CCOCCOCCOCCNc1nc(N2CCN(C(=O)Cn3cc(CCCN=C(N)N)nn3)CC2)nc(N2CCN(C(=O)[C@H](CCCCN)n3cc(CCCC)nn3)CC2)n1 | i | -8 | -1 | 1 | -1 | -2 | x | x
O=c1c2c(nc3n1CCCCC3)-c1ccccc1CC21CCCCC1 | i | 0 | 3 | 1 | 3 | 2 | i | 0
CNc1cc(C)c(C#N)c2nc3ccccc3n12 | i | -9 | 3 | 0 | 2 | -1 | x | x
COc1ccc(-n2c(SCC(=O)O)nc3sc4c(c3c2=O)CCCC4)cc1 | i | 10 | 1 | 3 | -4 | 8 | x | x

Screening data: PubChem BioAssay, several laboratories
